Reference: ChEMBL document CHEMBL4017520, “Discovery, Structure-Activity Relationship, and Antiparkinsonian Effect of a Potent and Brain-Penetrant Chemical Series of Positive Allosteric Modulators of Metabotropic Glutamate Receptor 4” (J Med Chem, 2017)
Blank lines part the entries; values can stand above or below the compound they belong to. Calls of active or inactive are those of the source. The calls are words filed in the database; no cut-off is given here.

Assays:
[1] = molecular target: T1, Metabotropic glutamate receptor 4 (Homo sapiens, UniProt Q14833); test: Agonist activity at recombinant human mGlu4 receptor expressed in HEK293 cells co-expressing chimeric Gi/Gq protein assessed as increase in calcium flux at 3 uM after 10 mins by Fluo4-AM dye based fluorescence assay relative to control; format: functional, cell-based
Method in brief: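 Human mGluR4 co-expressed in HEK293 cells with the chimeric Gi/Gq (GqTOP) protein, loaded with Fluo4-AM. Compound was added alone and calcium signal recorded for 10 min, compared with the buffer-evoked basal signal.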

[2] = molecular target: T1, Metabotropic glutamate receptor 4; test: Positive allosteric modulation of recombinant human mGlu4 receptor expressed in HEK293 cells co-expressing chimeric Gi/Gq assessed as increase in EC20 glutamate-induced calcium flux preincubated for 10 mins followed by glutamate addition measured for 3 mins by Fluo4-AM dye based fluorescence assay relative to control; format: functional, cell-based
Homo sapiens = species on record: Homo sapiens; test: Selectivity ratio of compound effect for positive allosteric modulation of recombinant human mGlu4 receptor to compound effect for activity at human mGlu6 receptor
[3] = molecular target: Metabotropic glutamate receptor 1 (Homo sapiens) (UniProt Q13255); test: Activity at human mGlu1 receptor expressed in HEK293 cells co-expressing Gi/Gq assessed as effect on intracellular calcium level up to 10 uM after 10 mins by Fluo4-AM dye based fluorescence assay; format: functional, cell-based
Method in brief: (§1)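 HEK-293 cells transiently expressing the human mGluR with a promiscuous or chimeric G protein were serum-starved 3 h and loaded 1.5 h with 1 μM Fluo4-AM. Compound alone was added in assay buffer, and calcium fluorescence (ex 485/em 525) was recorded for 10 min as agonist readout.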

Rattus norvegicus [4] = species on record: Rattus norvegicus; test: Activity at AMPA glutamate receptor in rat cerebral cortex at 10 uM
Method in brief: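 Inhibition of orthosteric ligand binding to NMDA, AMPA and kainate receptors on rat cerebral cortex membranes, tested up to 10 μM.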

[5] = molecular target: Metabotropic glutamate receptor 7 (Homo sapiens) (UniProt Q14831); test: Activity at human mGlu7 receptor expressed in HEK293 cells co-expressing Gi/Gq assessed as effect on intracellular calcium level up to 10 uM after 10 mins by Fluo4-AM dye based fluorescence assay; format: functional, cell-based; method in brief: as §1
[6] = molecular target: Adenosine receptor A2a (Homo sapiens) (UniProt P29274); test: Antagonist activity at A2A receptor (unknown origin) at 10 uM
[7] = molecular target: Tyrosine-protein kinase JAK3 (Homo sapiens) (UniProt P52333); test: Inhibition of JAK3 (unknown origin) at 10 uM
Mus musculus = test: Anti-parkinson's activity in ip dosed C57BL/6 mouse assessed as reversal of haloperidol-induced catalepsy after 40 mins; format: functional, organism-based
Rattus norvegicus [8] = test: Protection against 6-OHDA induced parkinsonian motor deficit in Sprague-Dawley rat assessed as increase in slow activity at 30 mg/kg, ip after 30 to 120 mins post administration; format: functional, organism-based
Method in brief: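 Adult male Sprague−Dawley rats with bilateral 6-OHDA striatal lesions given compound 30 mg/kg ip or vehicle at T0; spontaneous locomotor activity (active time, slow activity, rearing) counted in 5-min bins versus pre-surgery vehicle; n = 10.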

[9] = molecular target: Metabotropic glutamate receptor 7 (Homo sapiens) (UniProt Q14831); test: Activity at human mGlu7 receptor expressed in HEK293 cells co-expressing Gi/Gq assessed as effect on LAP4-induced intracellular calcium level up to 10 uM after 10 mins by Fluo4-AM dye based fluorescence assay; format: functional, cell-based
Method in brief: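 Human mGluR7 in transfected HEK293 cells loaded with Fluo4-AM. Compound was added for 10 min, followed by L-AP4 at EC20 or EC80 in place of glutamate, and calcium fluorescence was recorded for 3 min. Results are from at least two or three independent experiments.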

Brain = test: Fraction unbound in Sprague-Dawley rat brain at 30 mg/kg, ip after 30 mins; format: ADME, organism-based; details: in vivo, 0.5 h
[10] = molecular target: Amine oxidase [flavin-containing] B (Homo sapiens, UniProt P27338); test: Activity at MAO-B (unknown origin) up to 10 uM; format: ADME
[11] = Cmax in Sprague-Dawley rat at 1 mg/kg, iv administered as single dose by LC-MS/MS analysis; format: ADME, organism-based; parameters: dose 1 mg/kg, route intravenous; details: in vivo
[12] = Plasma clearance in Sprague-Dawley rat at 1 mg/kg, iv administered as single dose by LC-MS/MS analysis; format: ADME, organism-based
Method in brief: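 Single iv dose, 1 mg/kg in rat or 2 mg/kg in mouse; plasma PK parameters derived; brain/plasma ratio taken at 1 h postdose (rat) or 30 min postdose (mouse). Mean of 3 rats; 2 mice for mouse Cmax and brain/plasma.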

[13] = Tmax in Sprague-Dawley rat plasma at 10 mg/kg, ip administered as single dose by LC-MS/MS analysis; format: ADME, organism-based
Method in brief: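 Single-dose plasma PK after ip (10 or 30 mg/kg) or oral (10 mg/kg) dosing in rats, and oral 10 mg/kg dosing in mice. […] Values are mean ±SEM of 3 rats or 2 mice.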

[14] = Half life in Sprague-Dawley rat plasma at 30 mg/kg, ip administered as single dose by LC-MS/MS analysis; format: ADME, organism-based
Method in brief: (§2)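 Single dose ip (10 or 30 mg/kg, rat) or oral (10 mg/kg, rat or mouse); plasma Cmax, Tmax, half-life, AUC0−inf derived; brain concentration and brain/plasma ratio at 30 min postdose. Mean of 3 rats or 2 mice.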

[15] = Drug uptake in Sprague-Dawley rat brain at 10 mg/kg, ip after 30 mins post dose administered as single dose by LC-MS/MS analysis; format: ADME, organism-based; details: read-out: Drug uptake
Method in brief: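 Rats dosed ip at 10 or 30 mg/kg. Plasma Cmax, Tmax, half-life and AUC0–inf were determined. Brain concentration was measured 30 min postdose, and brain/plasma ratio was taken at 30 min. Values are the mean (±SEM) of 3 rats.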

[16] = Ratio of drug level in Sprague-Dawley rat brain to plasma at 10 mg/kg, ip after 30 mins post dose administered as single dose by LC-MS/MS analysis; format: ADME, organism-based; details: read-out: BPR; method in brief: as §2
[17] = Ratio of drug level in Sprague-Dawley rat brain to plasma at 10 mg/kg, po after 30 mins post dose administered as single dose by LC-MS/MS analysis; format: ADME, organism-based; details: read-out: BPR; method in brief: as §2
[18] = Ratio of drug level in C57BL/6 mouse brain to plasma at 10 mg/kg, po after 30 mins post dose administered as single dose by LC-MS/MS analysis; format: ADME, organism-based; details: read-out: BPR; method in brief: as §2
[19] = Ratio of drug uptake in Sprague-Dawley rat brain at 30 mg/kg, ip to EC50 for rat mGlu4 receptor expressed in HEK293 cells
Method in brief: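 Rats received a single ip or oral dose. Brain concentration was measured 30 min postdose, mean of 3 rats, and divided by the EC50 measured in cell lines overexpressing rat mGluR4.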

[20] = Oral bioavailability in Sprague-Dawley rat plasma at 10 mg/kg administered as single dose by LC-MS/MS analysis; format: ADME, organism-based
Plasma = test: Drug level in Sprague-Dawley rat plasma at 10 mg/kg, po administered as single dose measured at 24 hrs post dose by LC-MS/MS analysis; format: ADME, organism-based; details: in vivo
Method in brief: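 Rats given a single oral dose of 10 mg/kg. The first plasma sample was taken at 15 min, and sampling continued to 24 h postdose. Brain was sampled at 30 min. Values are the mean (±SEM) of 3 rats.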

Rattus norvegicus [21] = test: Toxicity in 6-OHDA induced parkinsonian motor deficit Sprague-Dawley rat model assessed as induction of overacting rearing behavior up to 30 mg/kg, ip in presence of L-dopa; format: organism-based; details: in vivo

T1 sequence (Q14833 whole entry): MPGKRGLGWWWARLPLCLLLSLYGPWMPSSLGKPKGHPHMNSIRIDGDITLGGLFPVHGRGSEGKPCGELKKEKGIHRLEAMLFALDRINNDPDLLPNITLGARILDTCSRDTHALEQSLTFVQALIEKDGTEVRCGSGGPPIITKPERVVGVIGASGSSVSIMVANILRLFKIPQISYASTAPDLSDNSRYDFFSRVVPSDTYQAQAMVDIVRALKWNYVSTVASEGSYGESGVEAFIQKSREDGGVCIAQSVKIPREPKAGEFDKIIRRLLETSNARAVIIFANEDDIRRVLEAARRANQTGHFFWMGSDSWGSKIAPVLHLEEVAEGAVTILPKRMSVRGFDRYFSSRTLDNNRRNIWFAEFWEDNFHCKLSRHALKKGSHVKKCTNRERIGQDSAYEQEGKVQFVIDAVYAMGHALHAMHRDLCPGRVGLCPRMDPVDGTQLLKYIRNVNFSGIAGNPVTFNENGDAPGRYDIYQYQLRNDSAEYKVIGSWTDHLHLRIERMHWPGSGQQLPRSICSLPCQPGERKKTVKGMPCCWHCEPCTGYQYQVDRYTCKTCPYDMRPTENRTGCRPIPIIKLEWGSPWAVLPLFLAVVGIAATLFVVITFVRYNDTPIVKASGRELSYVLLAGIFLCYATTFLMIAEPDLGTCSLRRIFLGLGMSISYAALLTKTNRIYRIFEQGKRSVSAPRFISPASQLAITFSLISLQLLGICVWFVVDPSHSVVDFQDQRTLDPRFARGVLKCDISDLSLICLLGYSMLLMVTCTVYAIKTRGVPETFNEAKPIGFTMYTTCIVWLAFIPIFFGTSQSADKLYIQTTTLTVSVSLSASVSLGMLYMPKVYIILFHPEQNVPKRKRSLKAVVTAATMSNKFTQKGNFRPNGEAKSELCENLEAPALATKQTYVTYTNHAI
Metabotropic glutamate receptor 7 (Homo sapiens), sequence (Q14831 whole entry): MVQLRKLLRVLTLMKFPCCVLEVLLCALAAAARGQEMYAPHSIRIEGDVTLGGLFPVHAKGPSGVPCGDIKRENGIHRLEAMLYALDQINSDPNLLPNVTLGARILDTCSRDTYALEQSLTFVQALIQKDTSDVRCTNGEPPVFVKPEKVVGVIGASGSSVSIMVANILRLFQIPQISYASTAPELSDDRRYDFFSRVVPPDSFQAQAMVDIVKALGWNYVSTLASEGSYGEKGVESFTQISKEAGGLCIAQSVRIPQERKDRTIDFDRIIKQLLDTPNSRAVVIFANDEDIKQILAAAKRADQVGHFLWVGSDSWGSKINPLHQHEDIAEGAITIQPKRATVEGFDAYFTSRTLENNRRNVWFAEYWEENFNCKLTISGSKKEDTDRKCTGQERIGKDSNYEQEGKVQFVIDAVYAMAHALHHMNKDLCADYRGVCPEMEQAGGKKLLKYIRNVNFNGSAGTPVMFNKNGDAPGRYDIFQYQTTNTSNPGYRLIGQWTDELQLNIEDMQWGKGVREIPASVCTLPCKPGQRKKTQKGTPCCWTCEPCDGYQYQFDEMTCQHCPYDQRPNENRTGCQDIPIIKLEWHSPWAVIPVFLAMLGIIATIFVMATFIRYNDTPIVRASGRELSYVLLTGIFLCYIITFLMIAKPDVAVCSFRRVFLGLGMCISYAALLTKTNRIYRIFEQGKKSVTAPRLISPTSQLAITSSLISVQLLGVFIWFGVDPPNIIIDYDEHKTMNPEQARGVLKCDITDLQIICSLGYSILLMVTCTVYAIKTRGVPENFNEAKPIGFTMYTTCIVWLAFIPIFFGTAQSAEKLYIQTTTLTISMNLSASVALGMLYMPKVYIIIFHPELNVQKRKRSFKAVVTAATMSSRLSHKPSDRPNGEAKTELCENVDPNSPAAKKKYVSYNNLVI
Adenosine receptor A2a (Homo sapiens), sequence (P29274 whole entry): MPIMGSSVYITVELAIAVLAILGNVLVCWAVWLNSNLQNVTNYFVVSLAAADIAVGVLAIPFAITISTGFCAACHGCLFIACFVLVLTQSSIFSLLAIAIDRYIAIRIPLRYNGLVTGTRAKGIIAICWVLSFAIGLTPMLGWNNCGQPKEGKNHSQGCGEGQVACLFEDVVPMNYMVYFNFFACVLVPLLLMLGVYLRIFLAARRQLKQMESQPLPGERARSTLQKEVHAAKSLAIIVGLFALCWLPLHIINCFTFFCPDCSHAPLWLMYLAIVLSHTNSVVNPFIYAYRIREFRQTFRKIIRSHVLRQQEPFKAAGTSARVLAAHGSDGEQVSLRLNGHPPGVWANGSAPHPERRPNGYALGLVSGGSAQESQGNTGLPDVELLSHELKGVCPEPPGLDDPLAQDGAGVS
Amine oxidase [flavin-containing] B, sequence (P27338 whole entry): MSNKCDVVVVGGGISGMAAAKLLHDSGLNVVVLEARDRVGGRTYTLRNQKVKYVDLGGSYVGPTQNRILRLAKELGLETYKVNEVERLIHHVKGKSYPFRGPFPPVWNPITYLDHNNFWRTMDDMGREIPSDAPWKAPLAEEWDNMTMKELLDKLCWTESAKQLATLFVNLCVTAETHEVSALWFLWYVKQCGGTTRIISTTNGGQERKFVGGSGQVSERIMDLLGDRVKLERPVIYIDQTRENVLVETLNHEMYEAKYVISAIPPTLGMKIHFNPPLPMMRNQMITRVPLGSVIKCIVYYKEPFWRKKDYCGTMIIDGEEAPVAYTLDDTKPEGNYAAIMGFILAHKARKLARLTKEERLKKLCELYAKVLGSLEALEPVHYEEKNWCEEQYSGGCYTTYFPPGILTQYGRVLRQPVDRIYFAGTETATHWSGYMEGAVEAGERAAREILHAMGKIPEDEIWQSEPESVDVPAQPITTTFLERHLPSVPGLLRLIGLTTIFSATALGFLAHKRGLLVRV
Metabotropic glutamate receptor 1 (Homo sapiens), sequence (Q13255 19-1194 limits assumed): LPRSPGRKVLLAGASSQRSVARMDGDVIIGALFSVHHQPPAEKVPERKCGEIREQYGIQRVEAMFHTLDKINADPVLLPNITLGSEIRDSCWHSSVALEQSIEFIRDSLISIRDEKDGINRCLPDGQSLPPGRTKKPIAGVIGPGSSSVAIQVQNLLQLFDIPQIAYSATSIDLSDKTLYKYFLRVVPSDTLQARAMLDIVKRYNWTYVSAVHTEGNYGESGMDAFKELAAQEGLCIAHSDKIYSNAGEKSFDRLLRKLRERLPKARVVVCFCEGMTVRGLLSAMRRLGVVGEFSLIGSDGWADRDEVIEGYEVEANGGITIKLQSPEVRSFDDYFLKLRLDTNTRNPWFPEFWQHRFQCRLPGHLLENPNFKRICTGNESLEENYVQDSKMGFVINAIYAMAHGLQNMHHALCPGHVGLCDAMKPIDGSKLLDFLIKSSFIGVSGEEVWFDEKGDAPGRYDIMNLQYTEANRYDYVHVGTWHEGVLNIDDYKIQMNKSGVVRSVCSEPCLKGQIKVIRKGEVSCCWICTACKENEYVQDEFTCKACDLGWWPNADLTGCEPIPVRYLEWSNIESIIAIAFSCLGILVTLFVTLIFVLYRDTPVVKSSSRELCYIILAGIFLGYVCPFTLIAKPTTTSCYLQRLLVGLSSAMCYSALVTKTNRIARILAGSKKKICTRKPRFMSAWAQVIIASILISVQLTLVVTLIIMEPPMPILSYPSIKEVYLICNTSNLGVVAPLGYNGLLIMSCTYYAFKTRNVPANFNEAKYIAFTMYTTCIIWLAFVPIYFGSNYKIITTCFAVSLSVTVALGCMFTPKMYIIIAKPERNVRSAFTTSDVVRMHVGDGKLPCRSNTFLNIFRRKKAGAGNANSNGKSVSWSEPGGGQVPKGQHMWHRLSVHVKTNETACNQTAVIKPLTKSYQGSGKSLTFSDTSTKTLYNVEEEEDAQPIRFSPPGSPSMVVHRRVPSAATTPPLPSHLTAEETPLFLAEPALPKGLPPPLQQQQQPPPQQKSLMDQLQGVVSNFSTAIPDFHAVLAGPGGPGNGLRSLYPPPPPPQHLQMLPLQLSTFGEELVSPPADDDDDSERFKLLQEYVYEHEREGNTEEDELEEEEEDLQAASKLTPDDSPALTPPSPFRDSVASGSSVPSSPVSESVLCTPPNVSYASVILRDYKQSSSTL
Tyrosine-protein kinase JAK3 (Homo sapiens), sequence (P52333 whole entry): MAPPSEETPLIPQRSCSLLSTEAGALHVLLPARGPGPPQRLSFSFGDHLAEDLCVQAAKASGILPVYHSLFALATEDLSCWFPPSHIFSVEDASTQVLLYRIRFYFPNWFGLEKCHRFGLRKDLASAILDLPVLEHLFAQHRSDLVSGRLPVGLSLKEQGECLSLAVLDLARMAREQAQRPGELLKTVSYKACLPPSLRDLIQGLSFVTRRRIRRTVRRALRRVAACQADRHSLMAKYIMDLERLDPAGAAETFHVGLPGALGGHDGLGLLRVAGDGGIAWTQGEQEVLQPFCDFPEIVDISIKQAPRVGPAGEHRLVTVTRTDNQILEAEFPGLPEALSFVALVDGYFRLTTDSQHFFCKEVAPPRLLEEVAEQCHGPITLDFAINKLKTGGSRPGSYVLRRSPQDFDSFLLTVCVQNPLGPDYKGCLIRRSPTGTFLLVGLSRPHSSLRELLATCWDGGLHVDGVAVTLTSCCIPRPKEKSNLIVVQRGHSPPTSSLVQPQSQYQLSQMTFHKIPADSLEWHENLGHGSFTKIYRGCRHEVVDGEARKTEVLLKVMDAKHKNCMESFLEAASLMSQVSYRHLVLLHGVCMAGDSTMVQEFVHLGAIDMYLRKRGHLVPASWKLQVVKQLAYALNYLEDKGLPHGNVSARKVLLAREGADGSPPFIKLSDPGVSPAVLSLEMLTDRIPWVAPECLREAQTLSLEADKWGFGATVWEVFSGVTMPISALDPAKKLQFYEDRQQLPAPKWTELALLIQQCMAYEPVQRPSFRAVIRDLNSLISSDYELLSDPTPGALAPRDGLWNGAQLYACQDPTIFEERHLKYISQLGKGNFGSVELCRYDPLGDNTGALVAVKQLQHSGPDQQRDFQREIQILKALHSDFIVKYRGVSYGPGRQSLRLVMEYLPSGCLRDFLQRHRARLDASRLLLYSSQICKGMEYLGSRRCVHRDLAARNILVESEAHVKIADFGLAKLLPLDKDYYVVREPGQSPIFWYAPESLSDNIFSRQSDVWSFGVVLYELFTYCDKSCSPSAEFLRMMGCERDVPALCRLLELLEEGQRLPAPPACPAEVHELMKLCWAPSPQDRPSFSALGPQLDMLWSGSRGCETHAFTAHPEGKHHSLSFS

Activity [1]: 19% | Emax [2]: 77% | Selectivity ratio (Homo sapiens): 13 | Activity [3]: inactive | Activity (Rattus norvegicus [4]): inactive | Activity [5]: inactive | Activity [6]: inactive | inhibition [7]: inactive | Activity [9]: inactive
SMILES: O/N=c1\cc(-c2cc3cccn3cn2)oc2ccc(OCCN3CCOCC3)cc12 [listing 1 of 2 here]
Activity (Mus musculus): Dose-dependent effect | Activity (Rattus norvegicus [8]): Active

Drug uptake(free) (Brain): 173 ng/g | Activity [10]: Not Active | Cmax [11]: 444 ng/mL | clearance [12]: 113 mL/min/kg | Tmax [13]: 0.25 h | half-life [14]: 4.5 h | concentration at 0.5 h [15]: 5650 ng/g | Kp at 0.5 h [16]: 3.1 | Kp at 0.5 h [17]: 2.3 | Kp at 0.5 h [18]: 1.7 | bioavailability [20]: 54% | Drug uptake (Plasma): 2 to 10%
SMILES: O/N=c1\cc(-c2cc3cccn3cn2)oc2ccc(OCCN3CCOCC3)cc12 [listing 2 of 2 here]
Ratio [19]: 14.5 | Activity (Rattus norvegicus [21]): Non-Toxic
